{"source": "ChEMBL document CHEMBL1138291", "about": "“Structure-activity studies of novel cyanoguanidine ATP-sensitive potassium channel openers for the treatment of overactive bladder” (J Med Chem, 2007)", "key": {"[1]": {"assay": "Activity at Kir6.2 channel in Landrace pig bladder detrusor assessed as relaxation of electrically stimulated contraction", "parameters": "species or system Sus scrofa"}, "Sus scrofa [2]": {"species_on_record": "Sus scrofa", "assay": "Inhibition of unstable spontaneous bladder contractions in Landrace/Yorkshire pig bladder instability model", "format": "functional, organism-based"}, "Sus scrofa [3]": {"system": "Sus scrofa", "assay": "Reduction of unstable spontaneous bladder contractions in Landrace/Yorkshire pig bladder instability model at 0.3 mg/kg, iv", "format": "functional", "parameters": "scale not given: the % may be the effect or the level left"}, "Sus scrofa [4]": {"system": "Sus scrofa", "assay": "Reduction of unstable spontaneous bladder contractions in Landrace/Yorkshire pig bladder instability model at 1 mg/kg, iv", "format": "functional", "parameters": "scale not given: the % may be the effect or the level left"}, "Sus scrofa [5]": {"system": "Sus scrofa", "assay": "Reduction of blood pressure in pig at 0.3 mg/kg, iv", "format": "functional", "parameters": "scale not given: the % may be the effect or the level left", "how_it_was_run": "(§1)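 Conscious obstructed, telemetered pigs held in restraint cage with 20 gauge venous catheters in both ears for dosing and blood sampling; mean arterial pressure recorded, averaged over post-dose period as percent change from baseline.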"}, "Sus scrofa [6]": {"system": "Sus scrofa", "assay": "Reduction of blood pressure in pig at 1 mg/kg, iv", "format": "functional", "parameters": "scale not given: the % may be the effect or the level left", "how_it_was_run": "as §1"}, "Portal vein": {"system": "Portal vein", "assay": "Effect on rat portal vein", "format": "functional, tissue-based"}, "[7]": {"assay": "Half life in dog at 10 nmol/kg, iv", "format": "ADME, organism-based, Canis lupus familiaris", "conditions": "in vivo"}, "[8]": {"assay": "Plasma clearance in dog at 10 nmol/kg, iv", "format": "ADME, organism-based, Canis lupus familiaris"}, "[9]": {"assay": "Tmax in dog at 10 nmol/kg, po", "format": "ADME, organism-based, Canis lupus familiaris", "conditions": "in vivo"}, "[10]": {"assay": "Half life in dog at 10 nmol/kg, po", "format": "ADME, organism-based, Canis lupus familiaris", "conditions": "in vivo"}, "[11]": {"assay": "Oral bioavailability in dog at 10 nmol/kg, po", "format": "ADME, organism-based, Canis lupus familiaris", "conditions": "in vivo"}, "[12]": {"assay": "Half life in dog at 100 nmol/kg, iv", "format": "ADME, organism-based, Canis lupus familiaris", "conditions": "in vivo"}, "[13]": {"assay": "Plasma clearance in dog at 100 nmol/kg, iv", "format": "ADME, organism-based, Canis lupus familiaris"}, "[14]": {"assay": "Tmax in dog at 100 nmol/kg, po", "format": "ADME, organism-based, Canis lupus familiaris", "conditions": "in vivo"}, "[15]": {"assay": "Half life in dog at 100 nmol/kg, po", "format": "ADME, organism-based, Canis lupus familiaris", "conditions": "in vivo"}, "[16]": {"assay": "Oral bioavailability in dog at 100 nmol/kg, po", "format": "ADME, organism-based, Canis lupus familiaris", "conditions": "in vivo"}}, "data": [{"compound": "CC(Cl)(Cl)C(NC(=O)c1ccc(Cl)cc1)N/C(=N/C#N)Nc1cncc(Br)c1", "note": "(stereo unspecified)", "values": [{"measurement": "Log EC50", "setting": "[1]", "value": -6.23}]}, {"compound": "CC(Cl)(Cl)C(NC(=O)c1ccc(Cl)cc1)N/C(=N/C#N)Nc1ccc(Cl)nc1", "note": "(stereo unspecified)", "values": [{"measurement": "Activity", "setting": "Sus scrofa [2]", "value": "Dose-dependent effect"}, {"measurement": "Activity", "setting": "Sus scrofa [3]", "value": 19.7, "unit": "%"}, {"measurement": "Activity", "setting": "Sus scrofa [4]", "value": 90.7, "unit": "%"}, {"measurement": "Activity", "setting": "Sus scrofa [5]", "value": 1.4, "unit": "%"}, {"measurement": "Activity", "setting": "Sus scrofa [6]", "value": 36, "unit": "%"}, {"measurement": "EC50", "setting": "Portal vein", "value": 0.813, "unit": "µM"}]}, {"compound": "CC(Cl)(Cl)C(NC(=O)c1cccc(Cl)c1)N/C(=N/C#N)Nc1ccc(Cl)nc1", "note": "(stereo unspecified)", "values": [{"measurement": "Log EC50", "setting": "[1]", "value": -5.35}]}, {"compound": "CC(O)(C(=O)Nc1ccc(C(=O)c2ccccc2)cc1)C(F)(F)F", "note": "(single isomer, unassigned) [ZD-6169]", "values": [{"measurement": "half-life", "setting": "[7]", "value": 1.9, "unit": "h"}, {"measurement": "clearance", "setting": "[8]", "value": 0.67, "unit": "L/h/kg"}, {"measurement": "Tmax", "setting": "[9]", "value": 0.4, "unit": "h"}, {"measurement": "half-life", "setting": "[10]", "value": 1.6, "unit": "h"}, {"measurement": "bioavailability", "setting": "[11]", "value": 43, "unit": "%"}]}, {"compound": "CC(Cl)(Cl)C(NC(=O)c1ccc(Cl)cc1)NC(=NC#N)Nc1ccc(Cl)nc1", "note": "(stereo unspecified)", "values": [{"measurement": "half-life", "setting": "[12]", "value": 9.9, "unit": "h"}, {"measurement": "clearance", "setting": "[13]", "value": 0.13, "unit": "L/h/kg"}, {"measurement": "Tmax", "setting": "[14]", "value": 0.4, "unit": "h"}, {"measurement": "half-life", "setting": "[15]", "value": 15, "unit": "h"}, {"measurement": "bioavailability", "setting": "[16]", "value": 100, "unit": "%"}]}, {"compound": "CC(Cl)(Cl)C(NC(=O)c1cccc(Cl)c1)N/C(=N/C#N)Nc1ccc(C(F)(F)F)nc1", "note": "(stereo unspecified)", "values": [{"measurement": "Log EC50", "setting": "[1]", "value": -5.28}]}, {"compound": "CC(Cl)(Cl)C(NC(=O)c1ccc(Cl)cc1)N/C(=N/C#N)Nc1ccccc1F", "note": "(stereo unspecified)", "values": [{"measurement": "Log EC50", "setting": "[1]", "value": -5.98}]}, {"compound": "COc1ncccc1N/C(=N\\C#N)NC(NC(=O)c1ccc(Cl)cc1)C(C)(Cl)Cl", "note": "(stereo unspecified)", "values": [{"measurement": "Log EC50", "setting": "[1]", "value": -6.6}]}, {"compound": "Cc1cccc(C(=O)NC(N/C(=N/C#N)Nc2ccc(C(F)(F)F)nc2)C(C)(Cl)Cl)c1", "note": "(stereo unspecified)", "values": [{"measurement": "Log EC50", "setting": "[1]", "value": -5.94}]}, {"compound": "CC(Cl)(Cl)C(NC(=O)c1ccc(Cl)cc1)N/C(=N/C#N)Nc1ccc(F)nc1", "note": "(stereo unspecified)", "values": [{"measurement": "Log EC50", "setting": "[1]", "value": -5.87}]}, {"compound": "CC(Cl)(Cl)C(NC(=O)c1cc(Cl)cc(Cl)c1)N/C(=N/C#N)Nc1ccc(C(F)(F)F)nc1", "note": "(stereo unspecified)", "values": [{"measurement": "Log EC50", "setting": "[1]", "value": -5.7}]}, {"compound": "CC(Cl)(Cl)[C@@H](NC(=O)c1ccc(Cl)cc1)N/C(=N/C#N)Nc1cccnc1", "values": [{"measurement": "Log EC50", "setting": "[1]", "value": -5.26}]}, {"compound": "CC(Cl)(Cl)C(NC(=O)c1ccc(Cl)cc1)N/C(=N/C#N)Nc1cccnc1Cl", "note": "(stereo unspecified)", "values": [{"measurement": "Log EC50", "setting": "[1]", "value": -6.16}]}, {"compound": "CC(Cl)(Cl)C(NC(=O)c1cccc(F)c1)N/C(=N/C#N)Nc1ccc(Cl)nc1", "note": "(stereo unspecified)", "values": [{"measurement": "Log EC50", "setting": "[1]", "value": -5.68}]}, {"compound": "Cc1ccc(C(=O)NC(N/C(=N/C#N)Nc2ccc(C(F)(F)F)nc2)C(C)(Cl)Cl)cc1", "note": "(stereo unspecified)", "values": [{"measurement": "Log EC50", "setting": "[1]", "value": -5.15}]}, {"compound": "CC(Cl)(Cl)C(NC(=O)c1ccc(C(F)(F)F)cc1)N/C(=N/C#N)Nc1ccc(C(F)(F)F)nc1", "note": "(stereo unspecified)", "values": [{"measurement": "Log EC50", "setting": "[1]", "value": -5.65}]}, {"compound": "CC(Cl)(Cl)C(NC(=O)c1cccs1)N/C(=N/C#N)Nc1ccc(C(F)(F)F)nc1", "note": "(stereo unspecified)", "values": [{"measurement": "Log EC50", "setting": "[1]", "value": -5.44}]}, {"compound": "CC(Cl)(Cl)C(NC(=O)c1ccc(F)cc1)N/C(=N/C#N)Nc1ccc(C(F)(F)F)nc1", "note": "(stereo unspecified)", "values": [{"measurement": "Log EC50", "setting": "[1]", "value": -6.02}]}, {"compound": "CC(Cl)(Cl)C(NC(=O)c1cccc(F)c1)N/C(=N/C#N)Nc1ccc(C(F)(F)F)nc1", "note": "(stereo unspecified)", "values": [{"measurement": "Log EC50", "setting": "[1]", "value": -5.71}]}, {"compound": "CC(Cl)(Cl)C(NC(=O)c1ccc(Cl)cc1)N/C(=N/C#N)Nc1ccc(C(F)(F)F)nc1", "note": "(stereo unspecified)", "values": [{"measurement": "Log EC50", "setting": "[1]", "value": -5.78}]}, {"compound": "CC(Cl)(Cl)C(NC(=O)c1cc(F)cc(F)c1)N/C(=N/C#N)Nc1ccc(C(F)(F)F)nc1", "note": "(stereo unspecified)", "values": [{"measurement": "Log EC50", "setting": "[1]", "value": -5.54}, {"measurement": "half-life", "setting": "[12]", "value": 5.5, "unit": "h"}, {"measurement": "clearance", "setting": "[13]", "value": 0.06, "unit": "L/h/kg"}, {"measurement": "Tmax", "setting": "[14]", "value": 0.7, "unit": "h"}, {"measurement": "half-life", "setting": "[15]", "value": 6.9, "unit": "h"}, {"measurement": "bioavailability", "setting": "[16]", "value": 100, "unit": "%"}]}, {"compound": "Cc1cccc(C(=O)NC(N/C(=N/C#N)Nc2ccc(Cl)nc2)C(C)(Cl)Cl)c1", "note": "(stereo unspecified)", "values": [{"measurement": "Log EC50", "setting": "[1]", "value": -5.42}]}, {"compound": "CC(Cl)(Cl)C(NC(=O)c1cc(Cl)cc(Cl)c1)N/C(=N/C#N)Nc1ccc(Cl)nc1", "note": "(stereo unspecified)", "values": [{"measurement": "Log EC50", "setting": "[1]", "value": -5.44}]}]}
